Measurements: ChEMBL document CHEMBL1156597, “Structure-activity relationship of kahalalide F synthetic analogues” (J Med Chem, 2008)

What was measured:
[1] = tested on: DU-145; experiment: Cytotoxicity against human DU145 cells after 48 hrs by SRB assay; type: functional, cell-based; settings: Homo sapiens, DU-145, 48 h; for CC50: read-out: LC50 (the source's name)
Method in brief: (§1)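 Cells grown in RPMI 1640 with 10% FBS and penicillin/streptomycin at 37 °C and 5% CO₂, trypsinized, then seeded at 5 × 10³/well. After 18 h drug-free attachment, samples in DMSO/EtOH/PBS (0.5:0.5:99) were added for 48 h continuous exposure. Cells were fixed with cold TCA (1 h, 4 °C) and stained with SRB (10 min). Tris-solubilized stain read at 490 nm. Triplicate wells, mean ± SD; GI₅₀ derived.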

[2] = tested on: LNCaP; experiment: Cytotoxicity against human LNcaP cells after 48 hrs by SRB assay; type: functional; settings: for CC50: read-out: LC50 (the source's name); method in brief: as §1
[3] = Cytotoxicity against human IGROV cells after 48 hrs by SRB assay; type: functional; settings: for CC50: read-out: LC50 (the source's name); method in brief: as §1
[4] = Cytotoxicity against human IGROV-ET cells after 48 hrs by SRB assay; type: functional; settings: for CC50: read-out: LC50 (the source's name); method in brief: as §1
[5] = tested on: SK-BR-3; experiment: Cytotoxicity against human SKBR3 cells after 48 hrs by SRB assay; type: functional; settings: SK-BR-3, 48 h; for CC50: read-out: LC50 (the source's name); method in brief: as §1
[6] = tested on: SK-MEL-28; experiment: Cytotoxicity against human SK-MEL-28 cells after 48 hrs by SRB assay; type: functional, cell-based; settings: Homo sapiens, SK-MEL-28, 48 h; for CC50: read-out: LC50 (the source's name); method in brief: as §1
[7] = tested on: A549; experiment: Cytotoxicity against human A549 cells after 48 hrs by SRB assay; type: functional, cell-based; settings: Homo sapiens, A549, 48 h; method in brief: as §1
[8] = tested on: K562; experiment: Cytotoxicity against human K562 cells after 48 hrs by SRB assay; type: functional; settings: K562, 48 h; for CC50: read-out: LC50 (the source's name); method in brief: as §1
[9] = tested on: PANC-1; experiment: Cytotoxicity against human PANC1 cells after 48 hrs by SRB assay; type: functional; settings: PANC-1, 48 h; for CC50: read-out: LC50 (the source's name); method in brief: as §1
[10] = tested on: HT-29; experiment: Cytotoxicity against human HT29 cells after 48 hrs by SRB assay; type: functional, cell-based; settings: Homo sapiens, HT-29, 48 h; for CC50: read-out: LC50 (the source's name); method in brief: as §1
[11] = tested on: LoVo; experiment: Cytotoxicity against human LoVo cells after 48 hrs by SRB assay; type: functional; settings: for CC50: read-out: LC50 (the source's name)
[12] = tested on: LoVo; experiment: Cytotoxicity against human doxorubicin resistant LoVo cells after 48 hrs by SRB assay; type: functional; settings: for CC50: read-out: LC50 (the source's name); method in brief: as §1
[13] = tested on: HeLa; experiment: Cytotoxicity against human HeLa cells after 48 hrs by SRB assay; type: functional; settings: for CC50: read-out: LC50 (the source's name); method in brief: as §1
[14] = Cytotoxicity against human HeLa-APL cells after 48 hrs by SRB assay; type: functional; method in brief: as §1

| Structure (SMILES) | GI50 ([1]; read-out: GI50) | CC50 [1] | GI50 [2] | TGI [2] | CC50 [2] | GI50 ([3]; read-out: GI50) | CC50 [3] | GI50 ([4]; read-out: GI50) | CC50 [4] | CC50 [5] | CC50 [6] | LC50 [7] | GI50 ([7]; read-out: GI50) | CC50 [8] | CC50 [9] | CC50 [10] | CC50 [11] | CC50 [12] | CC50 [13] | GI50 [14] | other results |
| --- | --- | --- | --- | --- | --- | --- | --- | --- | --- | --- | --- | --- | --- | --- | --- | --- | --- | --- | --- | --- | --- |
| C/C=C1\NC(=O)[C@H](Cc2ccccc2)NC(=O)[C@@H](C(C)C)NC(=O)[C@@H]([C@H](C)CC)NC(=O)[C@H](NC(=O)[C@H](NC(=O)[C@H](CCCN)NC(=O)[C@H]2CCCN2C(=O)[C@H](NC(=O)[C@@H](NC(=O)[C@@H](NC(=O)[C@H](NC(=O)CCCCCCCCCCCCCCC)C(C)C)[C@@H](C)O)C(C)C)C(C)C)[C@H](C)CC)[C@H](C)OC(=O)[C@H](C(C)C)NC1=O | 145 nM | 111 nM | 129 nM | 118 nM | 107 nM | 191 nM | 62.2 nM | 345 nM | 79.1 nM | 36 nM | 110 nM | 117 nM | 1370 nM | 703 nM | 1300 nM | 72.7 nM | 286 nM | 258 nM | 151 nM | 326 nM | GI50 [1]: 126 nM; GI50 [3]: 92.6 nM; GI50 [4]: 140 nM; GI50 [5]: 39.8 nM; GI50 ([5]; read-out: GI50): 43.9 nM; GI50 [6]: 123 nM; GI50 ([6]; read-out: GI50): 138 nM; GI50 [7]: 126 nM; GI50 [8]: 124 nM; TGI [8]: 314 nM; GI50 [9]: 203 nM; TGI [9]: 1370 nM; GI50 [11]: 300 nM; TGI [11]: 293 nM; GI50 [12]: 264 nM; TGI [12]: 262 nM; LC50 (concentration giving 50% net cell kill) [14]: 513 nM; TGI [14]: 479 nM |
| C/C=C1\NC(=O)[C@H](Cc2ccccc2)NC(=O)[C@@H](C(C)C)NC(=O)[C@@H]([C@H](C)CC)NC(=O)[C@H](NC(=O)[C@H](NC(=O)[C@H](CCCN)NC(=O)[C@H]2CCCN2C(=O)[C@H](NC(=O)[C@@H](NC(=O)[C@@H](NC(=O)[C@H](NC(=O)CC[C@H](C)CC)C(C)C)[C@@H](C)O)C(C)C)C(C)C)[C@H](C)CC)[C@H](C)OC(=O)[C@H](C(C)C)NC1=O | 1440 nM | 1130 nM | 1470 nM | 1290 nM | 1130 nM | 1520 nM | 551 nM | 1900 nM | 614 nM | 383 nM | 1160 nM | 1360 nM | 1480 nM | 1930 nM | 1640 nM | 668 nM | 1890 nM | 1660 nM | 971 nM | 1420 nM | TGI [1]: 1270 nM; GI50 [3]: 776 nM; GI50 [4]: 920 nM; TGI [5]: 425 nM; GI50 ([5]; read-out: GI50): 469 nM; TGI [6]: 1270 nM; GI50 ([6]; read-out: GI50): 1370 nM; TGI [7]: 1420 nM; GI50 [8]: 2180 nM; TGI [8]: 1930 nM; GI50 [11]: 690 nM; TGI [11]: 1180 nM; GI50 [12]: 690 nM; TGI [12]: 1040 nM; LC50 (concentration giving 50% net cell kill) [14]: 1240 nM; TGI [14]: 1420 nM |
| C/C=C1\NC(=O)[C@H](Cc2ccccc2)NC(=O)[C@@H](C(C)C)NC(=O)[C@@H]([C@H](C)CC)NC(=O)[C@H](NC(=O)[C@H](NC(=O)[C@H](CCCN)NC(=O)[C@H]2CCCN2C(=O)[C@H](NC(=O)[C@@H](NC(=O)[C@H](CC(C)C)NC(=O)[C@H](NC(=O)CCCC(C)C)C(C)C)C(C)C)C(C)C)[C@H](C)CC)[C@H](C)OC(=O)[C@H](C(C)C)NC1=O | 959 nM | 944 nM | 1050 nM | 964 nM | 879 nM | 637 nM | 489 nM | 754 nM | 538 nM | 360 nM | 1140 nM | 5280 nM | 637 nM | 1630 nM | 1760 nM | 442 nM | 331 nM | 256 nM | 983 nM | 1170 nM | GI50 [1]: 949 nM; GI50 [3]: 566 nM; GI50 [4]: 583 nM; TGI [5]: 466 nM; GI50 ([5]; read-out: GI50): 428 nM; TGI [6]: 1210 nM; GI50 ([6]; read-out: GI50): 1270 nM; GI50 [7]: 602 nM; GI50 [8]: 542 nM; TGI [8]: 926 nM; GI50 [9]: 1110 nM; TGI [9]: 1280 nM; GI50 [11]: 417 nM; TGI [11]: 459 nM; GI50 [12]: 280 nM; TGI [12]: 244 nM; GI50 [13]: 1060 nM; TGI [13]: 1020 nM; LC50 (concentration giving 50% net cell kill) [14]: 890 nM; TGI [14]: 1020 nM |
| C/C=C1\NC(=O)[C@H](Cc2ccccc2)NC(=O)[C@@H](C(C)C)NC(=O)[C@@H]([C@H](C)CC)NC(=O)[C@H](NC(=O)[C@H](NC(=O)[C@H](CCCN)NC(=O)[C@H]2CCCN2C(=O)[C@H](NC(=O)[C@@H](NC(=O)[C@@H](NC(=O)[C@@H](CC2CCCCC2)NC(=O)CCCC(C)C)[C@@H](C)O)C(C)C)C(C)C)[C@H](C)CC)[C@H](C)OC(=O)[C@H](C(C)C)NC1=O | 1410 nM | 1030 nM | 2980 nM | 3460 nM | 1720 nM | 1270 nM | 401 nM | 1090 nM | 373 nM | 4990 nM | 1230 nM | 1770 nM | 1970 nM | 2340 nM | 2440 nM | 2650 nM | 2180 nM | 247 nM | 917 nM | 1450 nM | TGI [1]: 1200 nM; TGI [3]: 8320 nM; TGI [4]: 1230 nM; TGI [5]: 862 nM; GI50 ([5]; read-out: GI50): 789 nM; TGI [6]: 1470 nM; GI50 ([6]; read-out: GI50): 1730 nM; TGI [7]: 2180 nM; GI50 [8]: 2100 nM; TGI [8]: 3070 nM; GI50 [10]: 2010 nM; TGI [10]: 2310 nM; GI50 [11]: 2090 nM; TGI [11]: 2130 nM; GI50 [12]: 825 nM; TGI [12]: 746 nM; GI50 [13]: 1300 nM; TGI [13]: 1090 nM; LC50 (concentration giving 50% net cell kill) [14]: 1140 nM; TGI [14]: 1290 nM |
| C=C1NC(=O)[C@H](Cc2ccccc2)NC(=O)[C@@H](C(C)C)NC(=O)[C@@H]([C@H](C)CC)NC(=O)[C@H](NC(=O)[C@H](NC(=O)[C@H](CCCN)NC(=O)[C@H]2CCCN2C(=O)[C@H](NC(=O)[C@@H](NC(=O)[C@@H](NC(=O)[C@H](NC(=O)CCCC(C)C)C(C)C)[C@@H](C)O)C(C)C)C(C)C)[C@H](C)CC)[C@H](C)OC(=O)[C@H](C(C)C)NC1=O | 1110 nM | 730 nM | 1440 nM | 1860 nM | 1410 nM | 630 nM | 334 nM | 349 nM | 392 nM | 360 nM | 1160 nM | 1070 nM | 1200 nM | 1950 nM | 1790 nM | 612 nM | 295 nM | 235 nM | 646 nM | 893 nM | GI50 [1]: 901 nM; GI50 [3]: 442 nM; GI50 [4]: 366 nM; TGI [5]: 412 nM; GI50 ([5]; read-out: GI50): 458 nM; TGI [6]: 1130 nM; GI50 ([6]; read-out: GI50): 1100 nM; TGI [7]: 1140 nM; GI50 [8]: 2470 nM; TGI [8]: 3010 nM; GI50 [10]: 638 nM; TGI [10]: 804 nM; GI50 [11]: 309 nM; TGI [11]: 318 nM; GI50 [12]: 393 nM; TGI [12]: 3720 nM; LC50 (concentration giving 50% net cell kill) [14]: 791 nM; TGI [14]: 842 nM |
| C/C=C1\NC(=O)[C@H](Cc2ccccc2)NC(=O)[C@@H](C(C)C)NC(=O)[C@@H]([C@H](C)CC)NC(=O)[C@H](NC(=O)[C@H](NC(=O)[C@H](CCCN)NC(=O)[C@H]2CCCN2C(=O)[C@H](NC(=O)[C@@H](NC(=O)[C@H](CCC(=O)O)NC(=O)[C@H](NC(=O)CCCC(C)C)C(C)C)C(C)C)C(C)C)[C@H](C)CC)[C@H](C)OC(=O)[C@H](C(C)C)NC1=O | 2480 nM | 1370 nM | 1070 nM | 949 nM | 838 nM | 857 nM | 483 nM | 1130 nM | 639 nM | 356 nM | 1470 nM | 7080 nM | 1630 nM | 1960 nM | 1740 nM | 422 nM | 292 nM | 294 nM | 1100 nM | 2060 nM | TGI [1]: 2630 nM; GI50 [3]: 498 nM; GI50 [4]: 849 nM; TGI [7]: 1450 nM; GI50 [13]: 2550 nM; TGI [13]: 2500 nM; LC50 (concentration giving 50% net cell kill) [14]: 956 nM; TGI [14]: 1890 nM |
